Assay results taken from PubChem BioAssay AID651999 (Sanford-Burnham Center for Chemical Genomics, 2013).
In all, about 360,000 compounds went through this assay and about 1,400 (0.39%) were called active. Many of the other results were omitted from the sample, so actives are more common in it than they were. Values without a mark were called inactive.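 Rule for the calls: active = pattern-corrected inhibition above about 35%, with an unprinted fluorescence ratio check between 0.5 and 1.5 (limit read from the data, passing the limit was not always enough); inactive = the rest.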

target: COP9 signalosome complex subunit 5 (Homo sapiens) (UniProt Q92905); assay: inhibitors of CSN-mediated cullin deneddylation, primary screen, biochemical, fluorescence polarization, uHTS (AID 651999); settings: Purified CSN, SCF-Nedd8-OG deneddylation, at 12.5 µM, hits give high values;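 note: 0% = enzyme with substrate and 100% = substrate without enzyme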
How it was run: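 Material: purified human Csn5 enzyme expressed in HEK293T cells / Medium: Tris buffer pH 7.5, NaCl, DTT, Tween-20, trehalose, ovalbumin / Compound dosing: 12.5 µM single point / Schedule: 90 min incubation of compound, enzyme and substrate at room temperature / Signal: fluorescence polarization of the substrate / Control set: no-enzyme wells high, enzyme-with-substrate wells low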

COP9 signalosome complex subunit 5 (Homo sapiens), sequence (Q92905 whole entry, looked up, one chain of several): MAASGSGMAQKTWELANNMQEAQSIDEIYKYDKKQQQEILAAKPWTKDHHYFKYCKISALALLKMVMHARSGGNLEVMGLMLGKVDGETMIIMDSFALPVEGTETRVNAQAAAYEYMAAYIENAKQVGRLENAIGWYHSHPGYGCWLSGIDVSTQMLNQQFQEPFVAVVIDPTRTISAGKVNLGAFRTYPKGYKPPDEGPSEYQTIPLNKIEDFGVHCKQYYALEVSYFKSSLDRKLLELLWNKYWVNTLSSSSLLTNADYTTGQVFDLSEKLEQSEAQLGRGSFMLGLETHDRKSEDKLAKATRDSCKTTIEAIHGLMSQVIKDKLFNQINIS

Compound | inhibition
O=C(CN1CCCC1=O)NCCc1ccccc1 | -4.34%
Cc1cccc(-n2c(O)c(/C=N/N3CCOCC3)c(=O)[nH]c2=S)c1 | -0.17%
COc1ccccc1N=Nc1c(O)[nH]c(=S)[nH]c1=O | 64.6% (active)
COc1ccc(NC(=O)N2Cc3ccccc3-n3nncc3C2)cc1 | 1.89%
O=C1CC(=O)N(Cc2ccccc2)C(=O)N1CCCCCCN1C(=O)CC(=O)N(Cc2ccccc2)C1=O | 81.1% (active)
CCNc1nc2[nH]c(=O)c3c(c2s1)OC(N)=C(C#N)C3c1cccs1 (stereo not given) | 7.11%
COC(=O)C1=C(c2cc3ccccc3s2)C[C@@H]2CC[C@H]1N2C(=O)NC(C)C | 4.07%
CCOCCc1c(O)[nH]c(=S)[nH]c1=O | -1.36%
CCN1CCN(c2nc3c(c(=O)[nH]2)CCC3)CC1 | 2.3%
C=CC12CN(C)[C@@H]3C4CO[C@H](C[C@H]41)[C@]1(C(=O)Nc4ccccc41)[C@@H]32 (stereo not given in full) | 6.32%
O=C1N=c2ccccc2=C/C1=C\c1c(O)[nH]c(=S)[nH]c1=O | 3.94%
CC(=O)Nc1ccccc1C(=O)OCC(=O)c1cccc2ccccc12 | -2.94%
Cn1c(O)c(C=NCCN2CCNCC2)c(=O)n(C)c1=O | 2.48%
COc1ccc(N2C(=O)/C(=C/c3ccco3)C(=O)NC2=S)cc1 | 39.6% (active)
CC(C)(C)c1ccc(CN2C(=O)CN=C(c3ccccc3)c3ccccc32)cc1 | -0.66%
